Measurements as given in ChEMBL document CHEMBL2203169, “Effect of allyl sulfides from garlic essential oil on intracellular ca2+ levels in renal tubular cells” (J Nat Prod, 2012).
Active and inactive are the calls of the source. No cut-off for these calls is given here.

Key:
MDCK [1] = assay: Cell cycle arrest in MDCK cells assessed as accumulation at G2/M phase at 100 uM after 16 hrs by flow cytometric analysis (reference value: 19.8%); format: functional, Canis lupus familiaris
MDCK [2] = assay: Induction of intracellular calcium level in MDCK cells at 100 uM assessed as calcium influx by Fura-2 in presence of calcium and 1 uM diltiazem L-type calcium channel blocker; format: functional, cell-based; conditions: Canis lupus familiaris
Method in brief: (§1)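 Fura-2-loaded MDCK cells in Ca2+-containing medium at 25 °C, pretreated 1 min with the 1 μM L-type blocker before 100 μM compound was added at 30 s. Response taken as net area under the [Ca2+]i curve from 30 to 250 s, expressed as percent of unblocked control. Means ± SEM of five experiments.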

MDCK [3] = assay: Induction of intracellular calcium level in MDCK cells at 100 uM by Fura-2 in calcium free medium in presence of phospholipase C inhibitor U73122; conditions: Canis lupus familiaris
MDCK [4] = assay: Induction of intracellular calcium level in MDCK cells at 1 uM by Fura-2 in presence of extracellular calcium; conditions: Canis lupus familiaris
MDCK [5] = assay: Cytotoxicity against MDCK cells assessed as decrease in cell viability after 16 hrs by tetrazolium salt WST-1 assay; format: functional, cell-based; conditions: Canis lupus familiaris
Method in brief: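 MDCK cells plated at 1 × 10^4 per well and grown 24 h to 70% confluence, then exposed 16 h to compound (0–2 mM range). Cells washed, then incubated 2 h at 37 °C with WST-1; absorbance read at 450 nm. Values expressed as percent of vehicle control (0.1% DMSO). n = 5.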

MDCK [6] = assay: Cell cycle arrest in MDCK cells assessed as accumulation at G1 phase at 100 uM after 16 hrs by flow cytometric analysis (reference value: 55.7%); format: functional, Canis lupus familiaris
MDCK [7] = assay: Induction of intracellular calcium level in MDCK cells at 100 uM by Fura-2 in presence of calcium and 1 uM nicardipine L-type calcium channel blocker; format: functional, cell-based; conditions: Canis lupus familiaris; method in brief: as §1
MDCK [8] = assay: Induction of intracellular calcium level in MDCK cells at 100 uM by Fura-2 in presence of calcium and 2 uM GF109203 X acetate protein kinase C inhibitor; format: functional, cell-based; conditions: Canis lupus familiaris
Method in brief: (§2)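 Fura-2-loaded MDCK cells in Ca2+-containing medium (2 mM CaCl2, pH 7.4) at 25 °C, pretreated with 10 nM phorbol myristate acetate or 2 μM GF109203X before 100 μM compound. [Ca2+]i was read from the 340/380 nm fura-2 ratio. n = 5.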

MDCK [9] = assay: Induction of intracellular calcium level in MDCK cells at 100 uM by Fura-2 in calcium free medium in presence of endoplasmic reticulum Ca2+-ATPase inhibitor thapsigargin; format: functional, cell-based; conditions: Canis lupus familiaris
Method in brief: (§3)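 Fura-2-loaded MDCK suspension (0.5 million cells/mL) in Ca2+-free medium, where CaCl2 was replaced by 0.1 mM EGTA; 25 °C, stirred cuvette. Signals recorded at 340/380 nm excitation and 510 nm emission every 1 s. Store depletion used 1 μM thapsigargin, applied before compound or after 220 s compound preincubation. Phospholipase C tests used 10 μM ATP and 2 μM U73122. [Ca2+]i calculated with Kd 155 nM. Means ± SEM, n = 5.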

MDCK [10] = assay: Induction of intracellular calcium level in MDCK cells assessed as sustained phase at 100 uM within 250 secs by Fura-2 in presence of extracellular calcium; format: functional, cell-based; conditions: Canis lupus familiaris
Method in brief: (§4)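 Trypsinized cells recovered 1 h, then loaded with 2 μM fura-2/AM for 30 min at 25 °C. Cells washed and resuspended in Ca2+-containing medium (2 mM CaCl2, 2 mM HEPES, pH 7.4); 0.5 million cells/mL in a stirred cuvette at 25 °C. Compound added at 30 s and recorded to 250 s. Excitation at 340/380 nm, emission at 510 nm. Calibration used Triton X-100 then 10 mM EGTA; Kd 155 nM. n = 5.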

MDCK [11] = assay: Induction of intracellular calcium level in MDCK cells at 25 to 100 uM by Fura-2 in presence of extracellular calcium; format: functional, cell-based; conditions: Canis lupus familiaris; method in brief: as §4
MDCK [12] = assay: Induction of intracellular calcium level in MDCK cells at 100 uM by Fura-2 in presence of calcium and 10 nM phorbol myristate acetate protein kinase C activator; format: functional, cell-based; conditions: Canis lupus familiaris; method in brief: as §2
MDCK [13] = assay: Cell cycle arrest in MDCK cells assessed as accumulation at S phase at 100 uM after 16 hrs by flow cytometric analysis (reference value: 24.5%); format: functional, Canis lupus familiaris
MDCK [14] = assay: Cell cycle arrest in MDCK cells assessed as accumulation at subG1 phase at 100 uM after 16 hrs by flow cytometric analysis (reference value: 0.5%); format: functional, Canis lupus familiaris
MDCK [15] = assay: Induction of intracellular calcium level in MDCK cells at 100 uM assessed as calcium influx by Fura-2 in presence of calcium and 1 uM verapamil L-type calcium channel blocker; format: functional, cell-based; conditions: Canis lupus familiaris; method in brief: as §1
MDCK [16] = assay: Induction of intracellular calcium level in MDCK cells assessed as rise in fura-2 340/380 excitation signal ratio at 100 uM treated at 30 secs by Fura-2 in presence of extracellular calcium; format: functional, cell-based; conditions: Canis lupus familiaris; method in brief: as §4
MDCK [17] = assay: Induction of intracellular calcium level in MDCK cells at 100 uM preincubated 220 secs by Fura-2 in calcium free medium in presence of endoplasmic reticulum Ca2+-ATPase inhibitor thapsigargin; format: functional, cell-based; conditions: Canis lupus familiaris; method in brief: as §3
MDCK [18] = assay: Induction of intracellular calcium level in MDCK cells at 50 uM by Fura-2 in presence of calcium relative to diallyl trisulfide; format: functional, Canis lupus familiaris
MDCK [19] = assay: Induction of intracellular calcium level in MDCK cells at 10 uM by Fura-2 in calcium free medium in presence of 10 uM U73343 inactive analogue of U73122 phospholipase C inhibitor; format: functional, cell-based; conditions: Canis lupus familiaris
Method in brief: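 MDCK cells were trypsinized, recovered 1 h, then loaded with 2 μM fura-2/AM for 30 min at 25 °C. They were read in a stirred cuvette at 25 °C (0.5 million cells/mL) in Ca2+-free medium with 0.1 mM EGTA in place of CaCl2. Ex 340/380 nm, em 510 nm, 1 s intervals. Pretreatment was 2 μM U73122 or 10 μM U73343 before ATP. Kd 155 nM; n=5.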

MDCK [20] = assay: Induction of intracellular calcium level in MDCK cells assessed as net peak value at 10 uM by Fura-2 in calcium free medium; format: functional, Canis lupus familiaris; method in brief: as §3

## C=CCSSSCC=C [ALLITRIDIN]
MDCK [1]
  Activity: 38.6%
MDCK [2]
  Activity: Active
MDCK [3]
  Activity: Active
MDCK [4]
  Activity: inactive
MDCK [5]
  IC50: 0.05 mM
MDCK [6]
  Activity: 26.8%
MDCK [7]
  Activity: inactive
MDCK [8]
  Activity: Active
MDCK [9]
  Activity: inactive
MDCK [10]
  Activity: Active
MDCK [11]
  Activity: Dose-dependent effect
MDCK [12]
  Activity: Active
MDCK [13]
  Activity: 34.6%
MDCK [14]
  Activity: 33.1%
MDCK [15]
  Activity: Active
MDCK [16]
  Activity: Active
MDCK [17]
  Activity: inactive

## C=CCSSCC=C [DIALLYLDISULFIDE]
MDCK [1]
  Activity: 20%
MDCK [18]
  Activity: 45.6%
MDCK [5]
  Activity: Dose-dependent effect
  IC50: 1.82 mM
MDCK [6]
  Activity: 53.3%
MDCK [13]
  Activity: 26.8%
MDCK [14]
  Activity: 7.1%

## Nc1ncnc2c1ncn2[C@@H]1O[C@H](COP(=O)(O)OP(=O)(O)OP(=O)(O)O)[C@@H](O)[C@H]1O [ADENOSINE TRIPHOSPHATE]
MDCK [3]
  Activity: inactive
MDCK [19]
  Activity: Active
MDCK [20]
  Activity: 132 nM

## C=CCSCC=C [DIALLYL SULFIDE]
MDCK [1]
  Activity: 19%
MDCK [18]; Canis lupus familiaris
  Activity: inactive
MDCK [5]
  Activity: Dose-dependent effect
  IC50: 3.26 mM
MDCK [6]
  Activity: 53.3%
MDCK [13]
  Activity: 27.7%
MDCK [14]
  Activity: 1.1%
